Here are results for eight compounds from ChEMBL document CHEMBL2429816, “Synthesis and binding affinity of new 1,4-disubstituted triazoles as potential dopamine D(3) receptor ligands” (Bioorg Med Chem Lett, 2013).

What is called inhibition is the change of the read-out against control, counted positive when it falls. A lower inhibition goes with a response near the control. As a reminder, the Ki is a dissociation constant, usually derived from enzyme kinetics or from competition with a known ligand. Read a high Ki as lower affinity. As a reminder, the Kb is the equilibrium dissociation constant of an antagonist, usually derived from a functional assay.

The target of experiment [1] is D(1A) dopamine receptor (Homo sapiens) (UniProt P21728). Description: Displacement of [3H]-SCH23390 from cloned human dopamine D1 receptor at 1 uM relative to control. An outline of the steps:
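Competition binding at the human D1 receptor. Compounds with little affinity are reported as percent inhibition at the highest concentration tested.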
(In a radioligand displacement assay an active substance lowers the binding of a labelled ligand.)

For a further experiment, the target named is T1, D(4) dopamine receptor (Homo sapiens, UniProt P21917).
T1 sequence (P21917 whole entry): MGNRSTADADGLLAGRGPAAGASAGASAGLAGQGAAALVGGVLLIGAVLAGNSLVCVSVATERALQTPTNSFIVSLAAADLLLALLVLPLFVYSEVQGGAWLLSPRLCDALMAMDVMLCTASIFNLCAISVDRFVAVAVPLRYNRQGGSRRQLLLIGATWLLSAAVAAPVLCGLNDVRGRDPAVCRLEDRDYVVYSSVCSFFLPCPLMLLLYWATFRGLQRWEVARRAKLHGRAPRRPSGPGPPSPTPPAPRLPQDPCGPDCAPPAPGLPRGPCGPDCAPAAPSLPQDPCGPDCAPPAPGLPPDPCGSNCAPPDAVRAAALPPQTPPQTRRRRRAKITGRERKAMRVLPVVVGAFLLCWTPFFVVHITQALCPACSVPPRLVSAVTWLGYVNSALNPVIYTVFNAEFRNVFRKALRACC
Nature of the experiment: Displacement of [3H]-spiperone from cloned human dopamine D4 receptor. An outline of the steps: (§1)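 Competition binding at human receptor subtypes by the group's earlier procedure. Ki was calculated from displacement data by the Cheng–Prusoff equation.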

The next experiment concerns the target D(2) dopamine receptor (Homo sapiens, UniProt P14416). Nature of the experiment: Displacement of [3H]-spiperone from cloned human dopamine D2 receptor. Put shortly: as §1
In experiment [2] the target is T2, D(3) dopamine receptor (Homo sapiens, UniProt P35462). Description: Displacement of [3H]-spiperone from cloned human dopamine D3 receptor. Put shortly:
as §1

Experiment [3] deals with Dopamine receptors; D3 & D4 (Homo sapiens) (UniProt P35462+P21917). Nature of the experiment: Selectivity ratio of Ki for cloned human dopamine D4 receptor to Ki for cloned human dopamine D3 receptor.
For experiment [4], the species on record is Homo sapiens. Description: Selectivity ratio of Ki for cloned human dopamine D2 receptor to Ki for cloned human dopamine D3 receptor.
Experiment [5] has as its target T2, D(3) dopamine receptor. Nature of the experiment: Antagonist activity at human dopamine D3 receptor assessed as [35S]GTPgammaS binding preincubated for 15 mins followed by [35S]GTPgammaS addition measured after 40 mins. The format is functional. (In general: GTPγS resists hydrolysis and so accumulates on activated G proteins.)
Experiment [6] addresses D(3) dopamine receptor (Rattus norvegicus, UniProt P19020). Description: Displacement of [3H]spiperone from rat dopamine D3 receptor expressed in sf9 cells after 60 mins.
The target in experiment [7] is Dopamine receptor D2 and D3 (Rattus norvegicus) (UniProt P19020+P61169). Description: Selectivity ratio of Ki for rat dopamine D2 receptor to Ki for rat dopamine D3 receptor.
The species named for experiment [8] is Homo sapiens. Description: Selectivity ratio of Ki for dopamine D2 receptor (unknown origin) to Ki for dopamine D3 receptor (unknown origin). Put shortly:
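Radioligand competition binding at human D2 and D3 receptors. Ki was derived from displacement data using the Cheng–Prusoff equation. The selectivity value is the D2 Ki divided by the D3 Ki.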

T2 sequence (P35462 whole entry): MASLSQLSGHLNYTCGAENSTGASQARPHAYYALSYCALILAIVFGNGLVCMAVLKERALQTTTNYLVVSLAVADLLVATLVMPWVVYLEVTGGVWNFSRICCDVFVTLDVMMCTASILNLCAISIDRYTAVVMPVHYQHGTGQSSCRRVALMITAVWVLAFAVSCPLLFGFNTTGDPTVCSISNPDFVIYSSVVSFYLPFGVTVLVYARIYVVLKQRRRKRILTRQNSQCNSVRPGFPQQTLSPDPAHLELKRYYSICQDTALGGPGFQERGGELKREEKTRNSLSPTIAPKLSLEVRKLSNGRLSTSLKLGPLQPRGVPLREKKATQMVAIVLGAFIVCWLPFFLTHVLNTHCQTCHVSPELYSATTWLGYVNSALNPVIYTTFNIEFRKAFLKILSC
D(2) dopamine receptor, sequence (P14416 whole entry): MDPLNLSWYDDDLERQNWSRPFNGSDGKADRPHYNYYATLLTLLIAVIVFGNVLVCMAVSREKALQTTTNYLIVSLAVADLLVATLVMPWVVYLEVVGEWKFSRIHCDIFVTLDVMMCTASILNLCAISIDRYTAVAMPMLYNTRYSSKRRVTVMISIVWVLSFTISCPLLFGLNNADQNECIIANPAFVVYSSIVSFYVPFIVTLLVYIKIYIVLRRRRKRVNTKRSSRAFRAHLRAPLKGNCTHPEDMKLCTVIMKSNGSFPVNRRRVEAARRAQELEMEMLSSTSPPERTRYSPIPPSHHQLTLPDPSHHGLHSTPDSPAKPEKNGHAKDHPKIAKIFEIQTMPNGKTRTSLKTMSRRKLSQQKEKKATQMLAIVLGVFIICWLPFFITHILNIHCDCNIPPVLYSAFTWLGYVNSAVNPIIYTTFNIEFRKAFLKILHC
Dopamine receptors; D3 & D4 (Homo sapiens), sequence (P35462 whole entry, looked up, one chain of several): as the sequence (P35462 whole entry) above
D(1A) dopamine receptor (Homo sapiens), sequence (P21728 whole entry): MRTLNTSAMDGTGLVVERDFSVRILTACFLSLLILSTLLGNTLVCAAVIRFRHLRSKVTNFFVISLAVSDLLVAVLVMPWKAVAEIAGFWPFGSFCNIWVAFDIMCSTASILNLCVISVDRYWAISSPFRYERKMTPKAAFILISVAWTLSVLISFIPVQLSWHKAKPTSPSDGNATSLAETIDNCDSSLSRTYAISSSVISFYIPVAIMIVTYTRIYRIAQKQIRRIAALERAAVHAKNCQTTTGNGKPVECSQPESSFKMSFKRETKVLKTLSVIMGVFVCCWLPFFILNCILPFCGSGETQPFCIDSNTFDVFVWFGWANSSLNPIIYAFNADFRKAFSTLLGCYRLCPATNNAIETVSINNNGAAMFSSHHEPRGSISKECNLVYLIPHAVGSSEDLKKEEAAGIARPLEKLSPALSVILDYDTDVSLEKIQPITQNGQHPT
D(3) dopamine receptor (Rattus norvegicus, UniProt P19020), sequence (P19020 whole entry): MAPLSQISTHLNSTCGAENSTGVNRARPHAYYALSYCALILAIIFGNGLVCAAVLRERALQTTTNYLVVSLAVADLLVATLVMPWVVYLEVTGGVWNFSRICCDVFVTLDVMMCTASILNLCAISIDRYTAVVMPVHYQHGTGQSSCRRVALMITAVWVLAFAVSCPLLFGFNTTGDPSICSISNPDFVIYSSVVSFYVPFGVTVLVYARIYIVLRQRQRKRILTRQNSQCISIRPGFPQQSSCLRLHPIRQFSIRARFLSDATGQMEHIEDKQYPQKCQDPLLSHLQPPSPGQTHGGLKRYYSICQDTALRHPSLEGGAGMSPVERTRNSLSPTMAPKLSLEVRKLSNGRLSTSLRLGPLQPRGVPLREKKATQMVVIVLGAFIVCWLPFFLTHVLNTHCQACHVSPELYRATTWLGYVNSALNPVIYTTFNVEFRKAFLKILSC
Dopamine receptor D2 and D3 (Rattus norvegicus), sequence (P19020 whole entry, looked up): as the sequence (P19020 whole entry) above
Dopamine receptor D2 and D3 (Rattus norvegicus), sequence (P61169 whole entry, looked up): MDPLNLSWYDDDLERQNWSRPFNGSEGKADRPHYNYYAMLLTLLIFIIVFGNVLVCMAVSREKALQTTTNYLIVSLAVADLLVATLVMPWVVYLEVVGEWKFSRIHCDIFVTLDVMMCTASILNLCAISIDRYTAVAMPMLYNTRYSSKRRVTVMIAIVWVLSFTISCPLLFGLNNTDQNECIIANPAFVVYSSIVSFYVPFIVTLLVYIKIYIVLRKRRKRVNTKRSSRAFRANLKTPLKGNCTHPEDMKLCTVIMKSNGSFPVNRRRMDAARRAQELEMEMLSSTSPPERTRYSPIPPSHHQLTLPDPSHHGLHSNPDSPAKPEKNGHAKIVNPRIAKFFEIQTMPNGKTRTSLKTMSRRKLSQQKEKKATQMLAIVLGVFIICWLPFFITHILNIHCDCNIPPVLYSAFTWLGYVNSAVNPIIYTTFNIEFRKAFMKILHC

In experiment [1], `COc1ccccc1N1CCN(CCCCn2cc(-c3ccc(N)cc3)nn2)CC1` showed an inhibition of 38.4%. Also, the values for the Ki at D(4) dopamine receptor, on D(2) dopamine receptor and on D(3) dopamine receptor [2] were 532 nM, 199 nM and 2.7 nM, respectively. For the same compound, the Ratio Ki in [3] is 197; in the experiment filed under Homo sapiens [4] it was 73.6. Further, the Kb at D(3) dopamine receptor [5] was 1.4 nM.
On D(3) dopamine receptor [6], `NC(=O)c1cccc(N2CCN(CCCCNC(=O)c3ccc(Br)cc3)CC2)c1` showed a Ki of 1.6 nM. For the same compound, the Ratio Ki in experiment [7] is 1800.
The compound `COc1ccc(-c2cn(CCCCN3CCN(c4ccccc4OC)CC3)nn2)cc1` registered an inhibition in experiment [1] of 44.3%. Moreover, the Ki amounted to 395 nM at D(4) dopamine receptor, 212 nM at D(2) dopamine receptor and 40.1 nM at D(3) dopamine receptor [2]. Besides, the Ratio Ki is 9.8 in [3] and 5.3 in the experiment listed under Homo sapiens [4].
As to `CCCN[C@H]1CCc2nc(N)sc2C1` [PRAMIPEXOLE], in the experiment listed under Homo sapiens [8], the Ratio Ki came to 72.
Take `COc1ccccc1N1CCN(CCCCn2cc(-c3cccnc3)nn2)CC1`: in experiment [1], the inhibition came out at 40.9%. Further, the results for the Ki on D(4) dopamine receptor, at D(2) dopamine receptor and on D(3) dopamine receptor [2] were 1900 nM, 181 nM and 132 nM, respectively. The Ratio Ki is 14.3 in experiment [3] and 1.4 in the experiment filed under Homo sapiens [4].
As to `COc1ccccc1N1CCN(CCCCn2cc(-c3ccc(-c4cnco4)cc3)nn2)CC1`, the inhibition in [1] was 50%. The Ki at D(4) dopamine receptor worked out at 426 nM; at D(2) dopamine receptor, 137 nM; at D(3) dopamine receptor [2] it was 135 nM. Further, the figures for the Ratio Ki (in experiment [3]; in the experiment filed under Homo sapiens [4]) were 3.2 and 1, respectively.
For `COc1ccccc1N1CCN(CCCCn2cc(-c3ccccc3)nn2)CC1`, the inhibition in [1] turned out to be 39.4%. For the same compound, the Ki at D(4) dopamine receptor was 639 nM; on D(2) dopamine receptor, 228 nM; on D(3) dopamine receptor [2], 81.2 nM. Moreover, the Ratio Ki turned out to be 7.9 in [3] and 2.8 in the experiment filed under Homo sapiens [4].
The compound `COc1ccccc1N1CCN(CCCCn2cc(-c3ccc(Br)cc3)nn2)CC1` had an inhibition in [1] of 44.3%. For the same compound, the Ki came to 387 nM on D(4) dopamine receptor, 227 nM on D(2) dopamine receptor and 111 nM on D(3) dopamine receptor [2]. Moreover, the Ratio Ki in experiment [3] turned out to be 3.5; in the experiment listed under Homo sapiens [4] it was 2.
